Reference: ChEMBL document CHEMBL4229344 (Eur J Med Chem, 2018)

Columns and labels:
[1] = target: Serine/threonine-protein kinase D3 (Homo sapiens) (UniProt O94806); assay: Binding affinity to wild-type human partial length PRKD3 (S543 to E863 residues) expressed in bacterial expression system assessed as residual binding level at 1 uM by Kinomescan method relative to control
[2] = tested on: ALK tyrosine kinase receptor (Homo sapiens), Q9UM73 [C1156Y]; assay: Binding affinity to wild-type human partial length ALK C1156Y mutant (I1088 to E1409 residues) expressed in mammalian expression system assessed as residual binding level at 1 uM by Kinomescan method relative to control
Method in brief: (§1)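 Single-concentration KINOMEscan (DiscoverX) binding screen at 1 μM against a panel of 468 purified kinases and mutants. The read-out is binding relative to control.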

[3] = target: Non-receptor tyrosine-protein kinase TYK2 (Homo sapiens) (UniProt P29597); assay: Binding affinity to wild-type human partial length TYK2 JH1 catalytic domain (V877 to C1187 residues) expressed in mammalian expression system assessed as residual binding level at 1 uM by Kinomescan method relative to control
[4] = target: Mitogen-activated protein kinase kinase kinase 11 (Homo sapiens) (UniProt Q16584); assay: Binding affinity to wild-type human partial length MLK3 (I77 to W399 residues) expressed in bacterial expression system assessed as residual binding level at 1 uM by Kinomescan method relative to control
[5] = tested on: Proto-oncogene tyrosine-protein kinase receptor Ret (Homo sapiens), P07949 [V804L]; assay: Binding affinity to human partial length RET V804L mutant (E713 to D1014 residues) expressed in bacterial expression system assessed as residual binding level at 1 uM by Kinomescan method relative to control
Method in brief: (§2)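 Kinome-wide single-concentration binding screen (KINOMEscan) at 1 μM against a panel of 468 purified kinases and mutants. Read-out is relative binding of each kinase compared with control. Selectivity across the panel was summarised as an S(10) score.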

NCI-H1703 = assay: Antiproliferative activity against human NCI-H1703 cells after 72 hrs by CellTiter-Glo or CCK-8 assay; type: functional; conditions: NCI-H1703, 72 h
Method in brief: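 Cells in RPMI 1640 with 10% FBS at 37 °C, 5% CO2, seeded at 1–3 × 10^4 cells/mL with serial compound dilutions for 72 h. Viability read by CellTiter-Glo luminescence or CCK-8 absorbance (450/655 nm), normalized to DMSO control.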

[6] = target: Calcium/calmodulin-dependent protein kinase type II subunit delta (Homo sapiens) (UniProt Q13557); assay: Binding affinity to wild-type human partial length CAMK2D (M1 to E329 residues) expressed in bacterial expression system assessed as residual binding level at 1 uM by Kinomescan method relative to control
[7] = tested on: Receptor-type tyrosine-protein kinase FLT3 (Homo sapiens), P36888 [D835Y]; assay: Binding affinity to human partial length FLT3 D835Y mutant (Q580 to Y969 residues) expressed in bacterial expression system assessed as residual binding level at 1 uM by Kinomescan method relative to control; method in brief: as §2
[8] = target: Serine/threonine-protein kinase ICK (Homo sapiens) (UniProt Q9UPZ9); assay: Binding affinity to wild-type human partial length ICK (M1 to P314 residues) expressed in mammalian expression system assessed as residual binding level at 1 uM by Kinomescan method relative to control
[9] = target: Serine/threonine-protein kinase 16 (Homo sapiens) (UniProt O75716); assay: Binding affinity to wild-type human partial length STK16 (G11 to I305 residues) expressed in bacterial expression system assessed as residual binding level at 1 uM by Kinomescan method relative to control
[10] = target: Bone morphogenetic protein receptor type-2 (Homo sapiens) (UniProt Q13873); assay: Binding affinity to wild-type human partial length BMPR2 (R179 to Q526 residues) expressed in mammalian expression system assessed as residual binding level at 1 uM by Kinomescan method relative to control; method in brief: as §1
Bone morphogenetic protein receptor type-2 (Homo sapiens), sequence (Q13873 whole entry, the tested form may be a part): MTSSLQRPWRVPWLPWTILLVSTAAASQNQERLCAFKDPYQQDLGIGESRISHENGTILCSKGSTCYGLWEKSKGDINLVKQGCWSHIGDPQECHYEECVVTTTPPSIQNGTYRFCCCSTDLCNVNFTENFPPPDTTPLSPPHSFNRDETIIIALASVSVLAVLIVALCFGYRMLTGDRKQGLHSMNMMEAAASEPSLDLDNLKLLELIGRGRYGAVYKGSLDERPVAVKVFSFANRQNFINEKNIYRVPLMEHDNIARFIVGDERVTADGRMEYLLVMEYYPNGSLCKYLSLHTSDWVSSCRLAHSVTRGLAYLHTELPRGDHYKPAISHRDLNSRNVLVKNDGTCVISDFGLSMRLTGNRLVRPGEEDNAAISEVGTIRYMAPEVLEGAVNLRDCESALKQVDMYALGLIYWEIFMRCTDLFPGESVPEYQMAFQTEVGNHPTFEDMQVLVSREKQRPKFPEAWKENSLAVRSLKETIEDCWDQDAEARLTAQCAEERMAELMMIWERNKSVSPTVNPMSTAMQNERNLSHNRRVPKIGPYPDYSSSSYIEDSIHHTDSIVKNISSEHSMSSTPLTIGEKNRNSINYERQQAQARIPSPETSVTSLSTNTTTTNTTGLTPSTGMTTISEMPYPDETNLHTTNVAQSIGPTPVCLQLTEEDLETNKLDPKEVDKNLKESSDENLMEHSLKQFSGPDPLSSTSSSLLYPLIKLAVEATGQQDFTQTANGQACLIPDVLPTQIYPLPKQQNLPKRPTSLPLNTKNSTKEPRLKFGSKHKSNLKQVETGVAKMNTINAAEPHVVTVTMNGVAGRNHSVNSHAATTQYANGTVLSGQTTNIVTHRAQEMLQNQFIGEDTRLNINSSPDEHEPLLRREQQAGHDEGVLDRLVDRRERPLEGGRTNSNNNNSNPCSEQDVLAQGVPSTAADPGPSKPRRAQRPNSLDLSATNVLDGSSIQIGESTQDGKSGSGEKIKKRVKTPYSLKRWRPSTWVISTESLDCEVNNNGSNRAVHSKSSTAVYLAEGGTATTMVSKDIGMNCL

Serine/threonine-protein kinase D3 (Homo sapiens), sequence (O94806 whole entry, the tested form may be a part): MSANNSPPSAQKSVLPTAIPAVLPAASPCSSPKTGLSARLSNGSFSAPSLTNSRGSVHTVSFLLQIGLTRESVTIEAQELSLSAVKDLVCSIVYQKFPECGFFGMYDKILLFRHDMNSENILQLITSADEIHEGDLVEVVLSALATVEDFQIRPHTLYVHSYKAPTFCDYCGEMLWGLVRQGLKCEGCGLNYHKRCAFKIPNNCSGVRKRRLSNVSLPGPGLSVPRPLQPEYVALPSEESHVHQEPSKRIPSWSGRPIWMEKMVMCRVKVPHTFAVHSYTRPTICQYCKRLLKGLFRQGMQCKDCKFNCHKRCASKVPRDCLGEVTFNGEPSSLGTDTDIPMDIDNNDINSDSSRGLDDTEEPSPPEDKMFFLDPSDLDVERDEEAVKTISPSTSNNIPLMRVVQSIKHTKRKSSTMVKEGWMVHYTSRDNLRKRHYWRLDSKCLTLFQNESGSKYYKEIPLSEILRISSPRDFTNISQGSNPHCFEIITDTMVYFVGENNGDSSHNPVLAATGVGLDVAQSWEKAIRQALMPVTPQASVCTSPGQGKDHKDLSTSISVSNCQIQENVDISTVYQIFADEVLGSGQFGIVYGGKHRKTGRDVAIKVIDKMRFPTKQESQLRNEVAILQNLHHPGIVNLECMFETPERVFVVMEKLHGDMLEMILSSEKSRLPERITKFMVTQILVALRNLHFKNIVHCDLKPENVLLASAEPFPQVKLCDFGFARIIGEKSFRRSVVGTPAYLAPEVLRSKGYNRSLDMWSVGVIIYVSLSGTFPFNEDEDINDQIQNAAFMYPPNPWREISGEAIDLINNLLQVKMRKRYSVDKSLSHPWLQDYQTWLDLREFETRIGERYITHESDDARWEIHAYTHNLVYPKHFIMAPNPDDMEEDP
Serine/threonine-protein kinase 16 (Homo sapiens), sequence (O75716 whole entry, the tested form may be a part): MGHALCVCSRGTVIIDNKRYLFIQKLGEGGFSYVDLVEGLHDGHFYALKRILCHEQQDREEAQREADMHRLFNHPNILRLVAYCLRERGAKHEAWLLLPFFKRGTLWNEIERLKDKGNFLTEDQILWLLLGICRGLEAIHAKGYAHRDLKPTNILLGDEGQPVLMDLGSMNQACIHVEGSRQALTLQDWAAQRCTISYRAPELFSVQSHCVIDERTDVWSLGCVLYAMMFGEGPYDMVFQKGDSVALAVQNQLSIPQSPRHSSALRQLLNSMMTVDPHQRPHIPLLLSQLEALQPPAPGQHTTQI
Non-receptor tyrosine-protein kinase TYK2 (Homo sapiens), sequence (P29597 whole entry, the tested form may be a part): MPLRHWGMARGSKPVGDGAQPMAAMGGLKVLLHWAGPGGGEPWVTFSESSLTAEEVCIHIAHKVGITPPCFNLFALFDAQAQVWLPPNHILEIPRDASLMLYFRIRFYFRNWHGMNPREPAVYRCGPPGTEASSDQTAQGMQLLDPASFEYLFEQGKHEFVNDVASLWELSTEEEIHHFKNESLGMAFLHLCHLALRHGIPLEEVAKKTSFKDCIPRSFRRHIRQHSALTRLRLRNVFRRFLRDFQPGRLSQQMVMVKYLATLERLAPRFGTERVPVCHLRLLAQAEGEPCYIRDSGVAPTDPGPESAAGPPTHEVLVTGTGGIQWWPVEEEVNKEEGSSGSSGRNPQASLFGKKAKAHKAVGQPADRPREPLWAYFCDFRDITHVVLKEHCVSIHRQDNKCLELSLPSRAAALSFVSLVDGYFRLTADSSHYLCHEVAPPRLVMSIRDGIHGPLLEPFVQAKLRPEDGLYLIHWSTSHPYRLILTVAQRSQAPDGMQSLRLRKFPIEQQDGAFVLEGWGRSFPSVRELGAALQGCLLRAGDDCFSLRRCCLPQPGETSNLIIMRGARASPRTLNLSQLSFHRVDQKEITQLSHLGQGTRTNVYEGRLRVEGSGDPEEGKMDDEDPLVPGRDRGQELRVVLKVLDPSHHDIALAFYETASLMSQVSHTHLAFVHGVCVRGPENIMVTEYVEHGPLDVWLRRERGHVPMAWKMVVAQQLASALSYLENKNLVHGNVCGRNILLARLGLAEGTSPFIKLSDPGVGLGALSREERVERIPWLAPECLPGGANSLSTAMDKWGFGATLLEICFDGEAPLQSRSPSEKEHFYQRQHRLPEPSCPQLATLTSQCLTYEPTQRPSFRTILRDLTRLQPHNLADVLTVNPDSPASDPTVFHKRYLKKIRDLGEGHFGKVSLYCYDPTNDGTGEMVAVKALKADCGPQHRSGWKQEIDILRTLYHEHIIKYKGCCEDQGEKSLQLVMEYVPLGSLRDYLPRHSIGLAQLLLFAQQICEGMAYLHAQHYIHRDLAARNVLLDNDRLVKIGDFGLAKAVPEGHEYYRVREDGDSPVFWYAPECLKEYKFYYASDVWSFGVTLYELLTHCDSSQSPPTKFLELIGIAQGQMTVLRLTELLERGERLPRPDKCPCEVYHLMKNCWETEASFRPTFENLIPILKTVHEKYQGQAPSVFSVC
Serine/threonine-protein kinase ICK (Homo sapiens), sequence (Q9UPZ9 whole entry, the tested form may be a part): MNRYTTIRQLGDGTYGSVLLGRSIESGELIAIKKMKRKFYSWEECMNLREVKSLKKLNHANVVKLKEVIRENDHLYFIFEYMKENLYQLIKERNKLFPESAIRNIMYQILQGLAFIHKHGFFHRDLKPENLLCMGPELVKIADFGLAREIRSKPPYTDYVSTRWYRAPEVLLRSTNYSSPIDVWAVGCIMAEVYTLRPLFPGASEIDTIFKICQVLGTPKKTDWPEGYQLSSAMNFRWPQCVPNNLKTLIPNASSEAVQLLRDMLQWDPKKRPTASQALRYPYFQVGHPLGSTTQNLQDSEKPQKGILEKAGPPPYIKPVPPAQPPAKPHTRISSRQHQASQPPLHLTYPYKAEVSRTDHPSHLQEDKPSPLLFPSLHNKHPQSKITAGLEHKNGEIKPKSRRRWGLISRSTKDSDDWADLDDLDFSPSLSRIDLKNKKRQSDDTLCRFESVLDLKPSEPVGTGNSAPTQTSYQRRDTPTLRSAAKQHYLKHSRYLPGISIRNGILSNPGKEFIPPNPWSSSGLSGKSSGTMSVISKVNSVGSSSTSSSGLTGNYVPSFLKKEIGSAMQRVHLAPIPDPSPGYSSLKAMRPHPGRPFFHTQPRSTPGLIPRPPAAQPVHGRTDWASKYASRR
Mitogen-activated protein kinase kinase kinase 11 (Homo sapiens), sequence (Q16584 whole entry, looked up, the tested form may be a part): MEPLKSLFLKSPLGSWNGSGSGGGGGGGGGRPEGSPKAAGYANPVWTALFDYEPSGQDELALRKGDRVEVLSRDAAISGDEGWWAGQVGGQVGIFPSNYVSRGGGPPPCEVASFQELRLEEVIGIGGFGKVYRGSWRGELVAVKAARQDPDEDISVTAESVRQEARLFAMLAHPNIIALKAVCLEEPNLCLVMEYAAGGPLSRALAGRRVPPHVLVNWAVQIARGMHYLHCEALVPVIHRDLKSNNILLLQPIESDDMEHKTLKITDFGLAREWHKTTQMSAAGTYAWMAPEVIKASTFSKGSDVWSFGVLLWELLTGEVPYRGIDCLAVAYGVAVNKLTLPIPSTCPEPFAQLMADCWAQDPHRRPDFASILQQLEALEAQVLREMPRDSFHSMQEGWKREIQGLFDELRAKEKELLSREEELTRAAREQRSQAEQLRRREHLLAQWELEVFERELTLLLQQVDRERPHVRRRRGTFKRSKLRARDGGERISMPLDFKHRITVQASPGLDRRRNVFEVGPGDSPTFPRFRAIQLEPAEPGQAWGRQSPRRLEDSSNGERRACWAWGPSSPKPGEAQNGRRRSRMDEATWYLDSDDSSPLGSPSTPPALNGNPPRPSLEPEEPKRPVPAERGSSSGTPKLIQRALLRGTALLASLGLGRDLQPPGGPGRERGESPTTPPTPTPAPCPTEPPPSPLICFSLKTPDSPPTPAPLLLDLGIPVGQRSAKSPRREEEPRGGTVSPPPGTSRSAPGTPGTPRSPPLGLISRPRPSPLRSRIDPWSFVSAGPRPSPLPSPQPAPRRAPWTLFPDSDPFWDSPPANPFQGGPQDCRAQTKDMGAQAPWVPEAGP

Cc1ccc(NC(=O)c2ccc(CN(CCN(C)C)C(=O)c3cccnc3)cc2)cc1Nc1nccc(-c2cccnc2)n1 gave an Activity [1] of 100%, an Activity [2] of 100% and an Activity [3] of 100%. For the same molecule, the Activity [4] was 100%, the Activity [5] was 97% and the GI50 (NCI-H1703) was 5.37 µM. The Activity [6] was 100%, the Activity [7] was 95% and the Activity [8] was 100%. For the same molecule, the Activity [9] was 88% and the Activity [10] was 100%.
